Common to all, as to type: cell-based
The target of assay [1] is GABA-A receptor; alpha-6/beta-3/gamma-2 (Homo sapiens, UniProt P18507+P28472+Q16445). As to the kind of experiment: Displacement of [3H]flunitrazepam from human recombinant GABAA alpha-6-beta-3-gamma-2 receptor expressed in HEK293 cells. Put shortly: (§1)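 Membranes from the receptor-expressing cells were harvested in hypotonic 50 mM Tris-acetate, pH 7.4 at 4°C. They were incubated with [3H]flunitrazepam in 0.5 mL for 1 h at 4°C. Nonspecific binding was taken with 100 μM diazepam. Reactions were filtered onto 0.3% polyethyleneimine-treated GF/C filters, washed three times with ice-cold buffer, and counted by liquid scintillation. Protein was measured by Bio-Rad assay against a BSA standard.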

In assay [2] the target is T1, Gamma-aminobutyric acid receptor subunit alpha-3 (Homo sapiens, UniProt P18507+P28472+P34903).
T1 sequence (P34903 whole entry): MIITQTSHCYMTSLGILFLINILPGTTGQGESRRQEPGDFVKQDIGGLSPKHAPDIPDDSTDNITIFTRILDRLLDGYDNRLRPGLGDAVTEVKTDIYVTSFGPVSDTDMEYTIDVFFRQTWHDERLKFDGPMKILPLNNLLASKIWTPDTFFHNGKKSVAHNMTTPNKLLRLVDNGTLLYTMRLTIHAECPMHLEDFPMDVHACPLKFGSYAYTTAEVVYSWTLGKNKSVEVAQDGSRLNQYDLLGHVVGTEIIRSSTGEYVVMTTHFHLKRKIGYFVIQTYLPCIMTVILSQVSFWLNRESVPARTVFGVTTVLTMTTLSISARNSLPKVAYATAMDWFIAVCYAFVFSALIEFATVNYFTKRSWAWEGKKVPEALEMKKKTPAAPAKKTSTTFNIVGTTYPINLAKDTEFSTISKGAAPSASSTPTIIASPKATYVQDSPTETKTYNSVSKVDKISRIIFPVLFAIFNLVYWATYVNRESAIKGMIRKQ
Briefly: Displacement of [3H]flunitrazepam from human recombinant GABAA alpha-3-beta-3-gamma-2 receptor expressed in HEK293 cells. Summed up: as §1

The target of assay [3] is T2, GABA-A receptor; alpha-2/beta-3/gamma-2 (Homo sapiens, UniProt P18507+P28472+P47869).
T2 sequence (P18507 whole entry): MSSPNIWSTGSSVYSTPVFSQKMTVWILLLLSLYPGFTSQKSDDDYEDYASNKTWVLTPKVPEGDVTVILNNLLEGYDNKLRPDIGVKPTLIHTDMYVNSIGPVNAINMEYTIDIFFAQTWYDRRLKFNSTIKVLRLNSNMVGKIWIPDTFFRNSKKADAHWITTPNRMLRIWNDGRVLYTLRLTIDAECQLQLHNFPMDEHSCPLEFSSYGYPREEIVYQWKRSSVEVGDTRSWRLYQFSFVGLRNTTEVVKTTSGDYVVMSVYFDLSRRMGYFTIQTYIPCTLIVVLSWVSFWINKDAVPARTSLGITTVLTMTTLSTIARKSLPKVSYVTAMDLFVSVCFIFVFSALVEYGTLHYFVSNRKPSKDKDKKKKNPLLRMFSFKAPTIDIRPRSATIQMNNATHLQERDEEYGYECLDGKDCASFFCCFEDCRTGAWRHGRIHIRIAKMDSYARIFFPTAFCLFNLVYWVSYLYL
T2 sequence (P28472 whole entry): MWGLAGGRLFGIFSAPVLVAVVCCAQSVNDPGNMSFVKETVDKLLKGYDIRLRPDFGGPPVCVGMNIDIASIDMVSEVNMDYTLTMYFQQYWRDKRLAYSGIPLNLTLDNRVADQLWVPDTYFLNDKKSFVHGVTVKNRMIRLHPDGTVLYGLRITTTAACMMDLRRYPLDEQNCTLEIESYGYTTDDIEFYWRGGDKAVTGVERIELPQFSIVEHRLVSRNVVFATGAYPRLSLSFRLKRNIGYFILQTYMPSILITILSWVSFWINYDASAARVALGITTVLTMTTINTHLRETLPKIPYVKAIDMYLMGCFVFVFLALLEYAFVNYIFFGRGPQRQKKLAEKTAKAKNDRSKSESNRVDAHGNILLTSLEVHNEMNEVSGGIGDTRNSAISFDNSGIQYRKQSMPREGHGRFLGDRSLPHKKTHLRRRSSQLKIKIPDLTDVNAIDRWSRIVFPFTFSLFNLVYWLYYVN
T2 sequence (P47869 whole entry): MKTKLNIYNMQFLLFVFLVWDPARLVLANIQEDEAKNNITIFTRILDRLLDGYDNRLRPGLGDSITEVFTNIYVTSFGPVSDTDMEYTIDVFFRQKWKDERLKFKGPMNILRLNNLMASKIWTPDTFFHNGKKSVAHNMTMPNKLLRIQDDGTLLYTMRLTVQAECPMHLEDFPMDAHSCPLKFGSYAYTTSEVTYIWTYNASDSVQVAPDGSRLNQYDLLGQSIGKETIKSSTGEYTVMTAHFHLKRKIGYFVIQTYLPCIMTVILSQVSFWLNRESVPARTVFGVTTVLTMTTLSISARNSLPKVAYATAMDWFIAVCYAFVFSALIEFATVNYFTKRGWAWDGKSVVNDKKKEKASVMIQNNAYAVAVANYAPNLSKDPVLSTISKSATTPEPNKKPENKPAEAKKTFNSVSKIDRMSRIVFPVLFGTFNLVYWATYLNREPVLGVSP
As to the kind of experiment: Displacement of [3H]flunitrazepam from human recombinant GABAA alpha-2-beta-3-gamma-2 receptor expressed in HEK293 cells. Put shortly: as §1

For assay [4], the target named is T3, GABA-A receptor; alpha-1/beta-3/gamma-2 (Homo sapiens, UniProt P14867+P18507+P28472).
T3 sequence (P14867 whole entry): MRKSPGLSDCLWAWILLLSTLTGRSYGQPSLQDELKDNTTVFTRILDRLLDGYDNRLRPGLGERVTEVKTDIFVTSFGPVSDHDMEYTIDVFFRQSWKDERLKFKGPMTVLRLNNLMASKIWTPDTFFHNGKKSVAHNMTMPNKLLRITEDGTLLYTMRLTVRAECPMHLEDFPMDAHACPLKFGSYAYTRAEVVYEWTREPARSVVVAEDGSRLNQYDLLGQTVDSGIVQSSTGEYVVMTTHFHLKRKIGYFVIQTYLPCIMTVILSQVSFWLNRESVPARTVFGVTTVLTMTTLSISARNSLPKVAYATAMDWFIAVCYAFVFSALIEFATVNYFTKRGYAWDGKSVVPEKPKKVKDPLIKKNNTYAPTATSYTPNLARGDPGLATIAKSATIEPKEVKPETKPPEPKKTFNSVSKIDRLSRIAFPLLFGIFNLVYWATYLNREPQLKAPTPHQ
T3 sequence (P18507 whole entry): T2 sequence (P18507 whole entry)
T3 sequence (P28472 whole entry): T2 sequence (P28472 whole entry)
Briefly: Displacement of [3H]flunitrazepam from human recombinant GABAA alpha-1-beta-3-gamma-2 receptor expressed in HEK293 cells. Put shortly: as §1

Assay [5] concerns the target T4, GABA-A receptor; alpha-5/beta-3/gamma-2 (Homo sapiens, UniProt P18507+P28472+P31644).
T4 sequence (P18507 whole entry): T2 sequence (P18507 whole entry)
T4 sequence (P28472 whole entry): T2 sequence (P28472 whole entry)
T4 sequence (P31644 whole entry): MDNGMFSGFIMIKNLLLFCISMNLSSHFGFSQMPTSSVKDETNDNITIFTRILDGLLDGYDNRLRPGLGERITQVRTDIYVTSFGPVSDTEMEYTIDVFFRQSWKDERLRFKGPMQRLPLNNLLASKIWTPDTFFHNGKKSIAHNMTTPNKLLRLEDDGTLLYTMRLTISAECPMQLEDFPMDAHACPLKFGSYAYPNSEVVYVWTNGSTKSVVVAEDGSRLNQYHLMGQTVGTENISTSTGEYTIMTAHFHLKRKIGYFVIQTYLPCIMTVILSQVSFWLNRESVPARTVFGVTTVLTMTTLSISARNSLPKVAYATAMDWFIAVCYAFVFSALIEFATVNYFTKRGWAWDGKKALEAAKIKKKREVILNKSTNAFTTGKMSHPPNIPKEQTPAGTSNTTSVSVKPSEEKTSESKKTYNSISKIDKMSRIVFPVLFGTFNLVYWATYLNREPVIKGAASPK
Briefly: Displacement of [3H]flunitrazepam from human recombinant GABAA alpha-5-beta-3-gamma-2 receptor expressed in HEK293 cells. Put shortly:
as §1

Assay [6] has as its target GABA A receptor alpha-4/beta-3/gamma-2 (Homo sapiens, UniProt P18507+P28472+P48169). As to the kind of experiment: Displacement of [3H]flunitrazepam from human recombinant GABAA alpha-4-beta-3-gamma-2 receptor expressed in HEK293 cells. Put shortly:
as §1

pKi: −log10 of the molar value. Bounds are passed on as bounds.

GABA-A receptor; alpha-6/beta-3/gamma-2, sequence (Q16445 whole entry, one chain of several): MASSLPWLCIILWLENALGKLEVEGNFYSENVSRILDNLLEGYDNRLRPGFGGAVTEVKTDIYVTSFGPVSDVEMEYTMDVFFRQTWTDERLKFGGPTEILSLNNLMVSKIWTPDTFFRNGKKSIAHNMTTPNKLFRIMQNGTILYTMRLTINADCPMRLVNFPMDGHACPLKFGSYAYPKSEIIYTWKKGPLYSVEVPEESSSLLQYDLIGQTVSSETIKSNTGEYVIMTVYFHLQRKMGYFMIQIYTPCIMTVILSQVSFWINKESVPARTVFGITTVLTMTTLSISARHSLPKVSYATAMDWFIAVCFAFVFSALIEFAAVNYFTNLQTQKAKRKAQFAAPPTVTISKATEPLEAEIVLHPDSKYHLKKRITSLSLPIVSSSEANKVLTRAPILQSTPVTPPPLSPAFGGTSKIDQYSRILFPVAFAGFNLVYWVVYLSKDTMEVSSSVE
GABA A receptor alpha-4/beta-3/gamma-2, sequence (P48169 whole entry, one chain of several): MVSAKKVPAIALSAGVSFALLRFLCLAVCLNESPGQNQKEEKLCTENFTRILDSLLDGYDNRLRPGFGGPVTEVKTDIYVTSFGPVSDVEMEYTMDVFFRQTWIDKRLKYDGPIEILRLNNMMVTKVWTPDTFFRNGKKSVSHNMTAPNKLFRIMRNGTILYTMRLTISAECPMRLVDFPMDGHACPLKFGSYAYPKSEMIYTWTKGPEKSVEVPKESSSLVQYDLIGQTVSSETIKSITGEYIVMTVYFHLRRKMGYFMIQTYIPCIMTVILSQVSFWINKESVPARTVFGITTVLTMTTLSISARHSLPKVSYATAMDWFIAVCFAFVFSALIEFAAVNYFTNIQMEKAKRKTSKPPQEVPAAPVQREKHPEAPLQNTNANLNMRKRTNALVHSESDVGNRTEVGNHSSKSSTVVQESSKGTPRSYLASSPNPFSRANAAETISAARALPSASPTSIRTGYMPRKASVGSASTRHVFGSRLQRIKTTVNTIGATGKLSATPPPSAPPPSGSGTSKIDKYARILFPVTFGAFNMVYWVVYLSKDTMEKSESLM

Consider `C#Cc1ccc2c(c1)C(=O)N(C)Cc1c(C(=O)OCCCCCOC(=O)c3ncn4c3CN(C)C(=O)c3cc(C#C)ccc3-4)ncn1-2`, for which the negative logarithm of the Ki (pKi) in assay [1] is 7.27; in assay [2], 5.57; in assay [3], 6.18; in assay [4], 6.64; in assay [5], 8.27.
With `C#Cc1ccc2c(c1)C(=O)N(C)Cc1c(C(=O)OCOCOC(=O)c3ncn4c3CN(C)C(=O)c3cc(C#C)ccc3-4)ncn1-2`, the pKi is 5.73 in assay [2], 5.57 in assay [3], 5.42 in assay [4] and 7.12 in assay [5].
On to `CCc1ccc2c(c1)C(=O)N(C)Cc1c(C(=O)OCCCOC(=O)c3ncn4c3CN(C)C(=O)c3cc(CC)ccc3-4)ncn1-2`, for which the pKi was 5.30 in assay [1]; 5.07 in assay [2]; 5.33 in assay [3]; 5.73 in assay [4]; 7.00 in assay [5].
Consider `C#Cc1ccc2c(c1)C(c1ccccc1)=NCc1c(C(=O)OCCCOC(=O)c3ncn4c3CN=C(c3ccccc3)c3cc(C#C)ccc3-4)ncn1-2`, for which the pKi in assay [1] is less than 5.30; in assay [6] it was less than 5.30; in assay [2], 6.57; in assay [3] it was 8.13; in assay [4], 6.63; in assay [5], 6.71.
As to `C#Cc1ccc2c(c1)C(=O)N(C)Cc1c(C(=O)OCC)ncn1-2`, the pKi in assay [6] was 8.28.
On to `C#Cc1ccc2c(c1)C(c1ccccc1)=NCc1c(C(=O)OCCOCCOC(=O)c3ncn4c3CN=C(c3ccccc3)c3cc(C#C)ccc3-4)ncn1-2`, for which the negative-log Ki (pKi) in assay [1] is 5.30; in assay [3], 5.30; in assay [4], 6.34; in assay [5], 5.30.

The values above are taken from ChEMBL document CHEMBL1141720, “A study of the structure-activity relationship of GABA(A)-benzodiazepine receptor bivalent ligands by conformational analysis with low temperature NMR and X-ray analysis” (Bioorg Med Chem, 2008).
